Experimental findings from ChEMBL document CHEMBL2401617, “Synthesis and biological evaluation of some novel thiazole compounds as potential anti-inflammatory agents” (2013) are described below.

Holding throughout (assay type): functional
Test [1] relates to Serratia marcescens. Description: Antibacterial activity against Serratia marcescens IMRU 70 assessed as growth inhibition after 24 hrs by Kirby-Bauer disc diffusion method relative to ampicillin. More on the design: concentration or dose not given beside the values. A digest of the protocol: (§1)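 Modified Kirby-Bauer disc diffusion on Mueller-Hinton agar spread with broth culture at about 10^8 cells/ml. Blank 8.0 mm paper discs were impregnated with test solution. Ampicillin discs at the same concentration and solvent served as positive control, and solvent discs as negative control. Plates were incubated at 35–37 °C, and inhibition-zone diameter (mm) was read at 24 h by caliper. % activity index = zone relative to ampicillin.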
On the technique in general: In agar diffusion tests the substance spreads into inoculated agar from a disc or well.

Test [2] concerns Proteus mirabilis. Description: Antibacterial activity against Proteus mirabilis NCTC 289 assessed as growth inhibition after 24 hrs by Kirby-Bauer disc diffusion method relative to ampicillin. The arrangement: concentration or dose not given beside the values. In short, it runs like this:
as §1

Test [3] relates to Bacillus cereus. Description: Antibacterial activity against Bacillus cereus NCTC 14579 assessed as growth inhibition after 24 hrs by Kirby-Bauer disc diffusion method relative to ampicillin. In short, it runs like this: as §1
Test [4] concerns Staphylococcus aureus. Description: Antibacterial activity against Staphylococcus aureus NCTC 7447 assessed as growth inhibition after 24 hrs by Kirby-Bauer disc diffusion method relative to ampicillin. More on the design: concentration or dose not given beside the values. In short, it runs like this: as §1
Test [5] concerns Staphylococcus aureus. Nature of the test: Antibacterial activity against Staphylococcus aureus NCTC 7447 assessed as growth inhibition by disc diffusion method.
In test [6] the test system is Serratia marcescens. Description: Antibacterial activity against Serratia marcescens IMRU 70 assessed as growth inhibition after 24 hrs by Kirby-Bauer disc diffusion method. A digest of the protocol: as §1
The test system of test [7] is Proteus mirabilis. Description: Antibacterial activity against Proteus mirabilis NCTC 289 assessed as growth inhibition after 24 hrs by Kirby-Bauer disc diffusion method. In short, it runs like this: as §1
Test [8] relates to Bacillus cereus. Nature of the test: Antibacterial activity against Bacillus cereus NCTC 14579 assessed as growth inhibition after 24 hrs by Kirby-Bauer disc diffusion method. A digest of the protocol:
as §1

Test [9] relates to Staphylococcus aureus. Description: Antibacterial activity against Staphylococcus aureus NCTC 7447 assessed as growth inhibition after 24 hrs by Kirby-Bauer disc diffusion method. A digest of the protocol:
as §1

In test [10] the test system is Rattus norvegicus. Description: Antiinflammatory activity in albino Wistar rat assessed as inhibition of carrageenan-induced paw oedema at 50 mg/kg, po administered 1 hr prior to carrageenan challenge measured at 4 hrs by plethysmometeric analysis relative to control. A digest of the protocol: (§2)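 Albino Wistar rats of either sex (130–150 g), 6 per group, fasted 12 h with water ad libitum. Test compounds were given orally at 50 mg/kg as DMSO solution; controls received 1 ml 20% v/v DMSO. One hour later, 0.1 ml 1% w/v carrageenan in 0.9% saline was injected into the left hind paw plantar region. Plethysmometer volume was read at 0 and 1–4 h. % inhibition = [1 − (Vt/Vc)] × 100.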
For orientation: In the carrageenan paw model, swelling and tenderness develop within hours.

Test [11] relates to Rattus norvegicus. Nature of the test: Antiinflammatory activity in albino Wistar rat assessed as inhibition of carrageenan-induced paw oedema at 50 mg/kg, po administered 1 hr prior to carrageenan challenge measured at 3 hrs by plethysmometeric analysis relative to control. In short, it runs like this:
as §2

The test system of test [12] is Rattus norvegicus. Description: Antiinflammatory activity in albino Wistar rat assessed as inhibition of carrageenan-induced paw oedema at 50 mg/kg, po administered 1 hr prior to carrageenan challenge measured at 2 hrs by plethysmometeric analysis relative to control. In short, it runs like this: as §2
The test system of test [13] is Rattus norvegicus. Nature of the test: Antiinflammatory activity in albino Wistar rat assessed as inhibition of carrageenan-induced paw oedema at 50 mg/kg, po administered 1 hr prior to carrageenan challenge measured at 1 hr post carrageenan challenge by plethysmometeric analysis relative to control. A digest of the protocol:
as §2

The subject of test [14] is Rattus norvegicus. Description: Antiinflammatory activity in albino Wistar rat assessed as inhibition of carrageenan-induced paw oedema at 10 mg/kg, po administered 1 hr prior to carrageenan challenge measured at 4 hrs by plethysmometeric analysis relative to control. In short, it runs like this:
(§3)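 Albino Wistar rats of either sex (130–150 g), 6 per group, fasted 12 h with water ad libitum. Indomethacin 10 mg/kg was given orally in 1 ml 20% v/v DMSO; controls received vehicle. One hour later, 0.1 ml 1% w/v carrageenan in 0.9% saline was injected subplantar into the left hind paw. Paw volume was read by plethysmometer at 0 and 1–4 h. % inhibition = [1 − (Vt/Vc)] × 100.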

Test [15] relates to Rattus norvegicus. Description: Antiinflammatory activity in albino Wistar rat assessed as inhibition of carrageenan-induced paw oedema at 10 mg/kg, po administered 1 hr prior to carrageenan challenge measured at 3 hrs by plethysmometeric analysis relative to control. In short, it runs like this:
as §3

The subject of test [16] is Rattus norvegicus. Nature of the test: Antiinflammatory activity in albino Wistar rat assessed as inhibition of carrageenan-induced paw oedema at 10 mg/kg, po administered 1 hr prior to carrageenan challenge measured at 2 hrs by plethysmometeric analysis relative to control. In short, it runs like this: as §3
In test [17] the test system is Rattus norvegicus. Nature of the test: Antiinflammatory activity in albino Wistar rat assessed as inhibition of carrageenan-induced paw oedema at 10 mg/kg, po administered 1 hr prior to carrageenan challenge measured at 1 hr post carrageenan challenge by plethysmometeric analysis relative to control. In short, it runs like this:
as §3

≈ marks a conversion by molar mass, not a printed value.

For the compound `C/C(=N\NC(=O)CC#N)c1ccc(N2CCOCC2)cc1`, the Activity_index with Serratia marcescens [1] is given as 15.72%; with Proteus mirabilis [2], 14.28%; in the test on Bacillus cereus [3], 17.39%; in the test on Staphylococcus aureus [4], 75%. The MIC in the test with Staphylococcus aureus [5] came out at 40 µg/mL (≈ 140 µM). In addition, the “diameter of the inhibition zone (DIZ)” value amounted to 2 mm in the test with Serratia marcescens [6], 3 mm in the test with Proteus mirabilis [7], 4 mm with Bacillus cereus [8] and 18 mm in the test on Staphylococcus aureus [9].

`C/C(=N\N=C1/N=C2OC(=O)C=C2S1)c1ccc(N2CCOCC2)cc1`: the Activity_index was 15.72% with Serratia marcescens [1], 9.52% in the test on Proteus mirabilis [2], 17.39% with Bacillus cereus [3] and 20.83% in the test with Staphylococcus aureus [4]. In addition, the inhibition in vivo at 50 mg/kg stood at 85% in the test with Rattus norvegicus [10], 75.7% with Rattus norvegicus [11], 50.6% with Rattus norvegicus [12] and 23.3% in the test with Rattus norvegicus [13]. The “diameter of the inhibition zone (DIZ)” value in the test with Serratia marcescens [6] turned out to be 3 mm; in the test on Proteus mirabilis [7], 2 mm; with Bacillus cereus [8], 4 mm; in the test with Staphylococcus aureus [9] it was 5 mm.

On to `C/C(=N\N=C(\N)S)c1ccc(N2CCOCC2)cc1`, for which the Activity_index is 15.72% in the test with Serratia marcescens [1], 9.52% in the test with Proteus mirabilis [2], 17.39% in the test with Bacillus cereus [3] and 16.67% in the test on Staphylococcus aureus [4]. The inhibition in vivo at 50 mg/kg in the test with Rattus norvegicus [10] is 83.6%; with Rattus norvegicus [11] it was 55.7%; with Rattus norvegicus [12], 23%; in the test with Rattus norvegicus [13], -35%. Besides, the “diameter of the inhibition zone (DIZ)” value was determined as 3 mm in the test with Serratia marcescens [6], 2 mm in the test on Proteus mirabilis [7], 4 mm in the test on Bacillus cereus [8] and 4 mm in the test on Staphylococcus aureus [9].

Turning to `COc1ccc2c(c1)c(CC(=O)O)c(C)n2C(=O)c1ccc(Cl)cc1` [INDOMETHACIN], the inhibition in vivo at 10 mg/kg in the test on Rattus norvegicus [14] is 91.3%; in the test on Rattus norvegicus [15], 75.5%; with Rattus norvegicus [16], 45.1%; with Rattus norvegicus [17], 10.5%.

One may read the MIC as the smallest concentration in the dilution series that meets the test's criterion for growth inhibition. Usually inhibition in vivo stands for the change of the read-out against control, counted positive when it falls.
